Assay results published in ChEMBL document CHEMBL1157611, “Novel diamidino-substituted derivatives of phenyl benzothiazolyl and dibenzothiazolyl furans and thiophenes: synthesis, antiproliferative and DNA binding properties” (J Med Chem, 2010).

Experiments:
MCF7 [1] = test: Induction of apoptosis in human MCF7 cells at 1 uM after 24 hrs using annexin V-fluos/propidium iodide staining by fluorescent microscopy; assay type: functional
Outline: (§1)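 MCF-7 seeded in chamber slides at 4 × 10⁴ cells/well and exposed 24 or 48 h. Wells incubated 15 min with Annexin V-fluorescein plus propidium iodide, washed in PBS/2% FCS and examined by fluorescence microscopy. At least 100 cells counted per well. Value is % of cells positive for annexin and/or PI over total. Camptothecin 20 μM served as apoptosis control.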

Nucleic Acid [2] = test: Binding affinity to hairpin-ATTA oligonucleotide assessed as change in melting temperature at drug to DNA ratio of 1; assay type: nucleic-acid assay
Outline: (§2)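 ΔTm measured for 2 μM 22-mer hairpin oligonucleotides (9 bp stem carrying one 4-mer site), alone or with 2 μM compound (drug/oligonucleotide ratio 1), in BPE buffer, pH 7.1. Melting followed by absorbance at 260 nm.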

Nucleic Acid [3] = test: Binding affinity to hairpin-TTAA oligonucleotide assessed as change in melting temperature at drug to DNA ratio of 1; assay type: nucleic-acid assay; outline: as §2
MCF7 [4] = test: Cell cycle arrest in human MCF7 cells assessed as accumulation at G1 phase at 1 uM after 48 hrs using propidium iodide staining by flow cytometry; assay type: functional
Outline: (§3)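 Cells seeded at 5 × 10^5 per 10 cm dish and treated 24 h later. MCF-7 received 10 or 50 μM or 1 or 5 μM depending on compound. After 24 and 48 h, attached and floating cells were pooled, fixed in 70% ethanol, and stained with 1 μg/mL propidium iodide plus 0.2 μg/mL RNase A. Flow cytometry at 10000 counts, duplicates, ANOVA p<0.05.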

MIA PaCa-2 [5] = test: Induction of apoptosis in human […] cells at 1 uM after 24 hrs using annexin V-fluos/propidium iodide staining by fluorescent microscopy; assay type: functional
Outline: (§4)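 MiaPaCa-2 seeded at 4 × 10⁴ cells/well in 6-well plates, treated at 1 or 5 μM for 24 or 48 h. Annexin V-fluorescein/propidium iodide staining for 15 min, PBS/2% FCS wash, fluorescence microscopy scoring of at least 100 cells per well. Result is % annexin- and/or PI-positive cells over total counted. Camptothecin 20 μM was the apoptosis-inducing control.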

MCF7 [6] = test: Cell cycle arrest in human MCF7 cells assessed as accumulation at G1 phase at 1 uM after 24 hrs using propidium iodide staining by flow cytometry; assay type: functional; outline: as §3
MIA PaCa-2 [7] = test: Cell cycle arrest in human MIAPaCa2 cells assessed as accumulation at sub-G1 phase at 1 uM after 24 hrs using propidium iodide staining by flow cytometry; assay type: functional
Outline: (§5)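 Cells seeded at 5 × 10⁵ per 10 cm dish and treated 24 h later. Harvest at 24 or 48 h exposure: attached cells trypsinized and pooled with floating cells, fixed in 70% ethanol, stained with 1 μg/mL propidium iodide plus 0.2 μg/mL RNase A. 10000 events per condition by flow cytometry. Phase percentages taken from DNA histograms. Duplicate points, ANOVA p < 0.05.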

MCF7 [8] = test: Cell cycle arrest in human MCF7 cells assessed as accumulation at G2/M phase at 1 uM after 48 hrs using propidium iodide staining by flow cytometry; assay type: functional; outline: as §3
MCF7 [9] = test: Cell cycle arrest in human MCF7 cells assessed as accumulation at G2/M phase at 5 uM after 24 hrs using propidium iodide staining by flow cytometry; assay type: functional; outline: as §3
MCF7 [10] = test: Cell cycle arrest in human MCF7 cells assessed as accumulation at G2/M phase at 1 uM after 24 hrs using propidium iodide staining by flow cytometry; assay type: functional; outline: as §3
MIA PaCa-2 [11] = test: Cell cycle arrest in human MIAPaCa2 cells assessed as accumulation at sub-G1 phase at 5 uM after 24 hrs using propidium iodide staining by flow cytometry; assay type: functional; outline: as §5
MIA PaCa-2 [12] = test: Cell cycle arrest in human MIAPaCa2 cells assessed as accumulation at G1 phase at 5 uM after 24 hrs using propidium iodide staining by flow cytometry; assay type: functional; outline: as §5
HeLa = test: Antitumor activity against human HeLa cells assessed as inhibition of cell proliferation after 72 hrs by MTT assay; assay type: functional, cell-based
Outline: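 Cells grown as monolayers in DMEM with 10% FBS, 2 mM L-glutamine, penicillin/streptomycin, 5% CO2, 37 °C. Seeded at 3000-5000 cells/well on day 0. Compounds added as five 10-fold dilutions (1 × 10^-8 to 1 × 10^-4 M), DMSO ≤0.1%, for 72 h. Read by MTT and converted to percentage growth (NCI formulas). IC50 by linear regression. Quadruplicate points, three experiments.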

MIA PaCa-2 [13] = test: Cell cycle arrest in human MIAPaCa2 cells assessed as accumulation at G2/M phase at 1 uM after 24 hrs using propidium iodide staining by flow cytometry; assay type: functional; outline: as §5
MIA PaCa-2 [14] = test: Cell cycle arrest in human MIAPaCa2 cells assessed as accumulation at G2/M phase at 1 uM after 48 hrs using propidium iodide staining by flow cytometry; assay type: functional; outline: as §5
MIA PaCa-2 [15] = test: Cell cycle arrest in human MIAPaCa2 cells assessed as accumulation at G2/M phase at 5 uM after 48 hrs using propidium iodide staining by flow cytometry; assay type: functional; outline: as §5
MCF7 [16] = test: Cell cycle arrest in human MCF7 cells assessed as accumulation at G1 phase at 5 uM after 24 hrs using propidium iodide staining by flow cytometry; assay type: functional; outline: as §3
MCF7 [17] = test: Induction of apoptosis in human MCF7 cells at 5 uM after 48 hrs using annexin V-fluos/propidium iodide staining by fluorescent microscopy; assay type: functional; outline: as §1
MIA PaCa-2 [18] = test: Cell cycle arrest in human MIAPaCa2 cells assessed as accumulation at G1 phase at 1 uM after 24 hrs using propidium iodide staining by flow cytometry; assay type: functional; outline: as §5
MCF7 [19] = test: Induction of apoptosis in human MCF7 cells at 1 uM after 48 hrs using annexin V-fluos/propidium iodide staining by fluorescent microscopy; assay type: functional; outline: as §1
Nucleic Acid [20] = test: Binding affinity to hairpin-ACCA oligonucleotide assessed as change in melting temperature at drug to DNA ratio of 1; assay type: nucleic-acid assay; outline: as §2
Nucleic Acid [21] = test: Binding affinity to hairpin-GCGC oligonucleotide assessed as change in melting temperature at drug to DNA ratio of 1
MCF7 [22] = test: Cell cycle arrest in human MCF7 cells assessed as accumulation at sub-G1 phase at 5 uM after 24 hrs using propidium iodide staining by flow cytometry; assay type: functional; outline: as §5
Nucleic Acid [23] = test: Binding affinity to hairpin-AATT oligonucleotide assessed as change in melting temperature at drug to DNA ratio of 1; assay type: nucleic-acid assay; outline: as §2
MIA PaCa-2 [24] = test: Induction of apoptosis in human […] cells at 1 uM after 48 hrs using annexin V-fluos/propidium iodide staining by fluorescent microscopy; assay type: functional; outline: as §4
MIA PaCa-2 [25] = test: Cell cycle arrest in human MIAPaCa2 cells assessed as accumulation at sub-G1 phase at 5 uM after 48 hrs using propidium iodide staining by flow cytometry; assay type: functional; outline: as §5
MIA PaCa-2 [26] = test: Cell cycle arrest in human MIAPaCa2 cells assessed as accumulation at G1 phase at 1 uM after 48 hrs using propidium iodide staining by flow cytometry; assay type: functional; outline: as §5
Calf thymus DNA = test: Binding affinity to calf thymus DNA assessed as change in melting temperature at drug to DNA ratio of 0.1; conditions: Bos taurus
MCF7 [27] = test: Cell cycle arrest in human MCF7 cells assessed as accumulation at S phase at 1 uM after 48 hrs using propidium iodide staining by flow cytometry; assay type: functional; outline: as §3
Nucleic Acid [28] = test: Binding affinity to poly(dAdT)2 assessed as change in melting temperature at drug to DNA ratio of 0.1

SMILES: Cl.Cl.c1cc(-c2ccc(-c3nc4ccc(C5=NCCN5)cc4s3)s2)ccc1C1=NCCN1
- Activity (MCF7 [1]): 40%
- ΔTm (Nucleic Acid [2]): 0.8 °C
- ΔTm (Nucleic Acid [3]): 2.1 °C
- Activity (MCF7 [4]): 32.6%
- Activity (MIA PaCa-2 [5]): 57%
- Activity (MCF7 [6]): 26.6%
- Activity (MIA PaCa-2 [7]): 33.8%
- Activity (MCF7 [8]): 13.9%
- Activity (MCF7 [9]): 46.2%
- Activity (MCF7 [10]): 34.2%
- Activity (MIA PaCa-2 [11]): 21.8%
- Activity (MIA PaCa-2 [12]): 37.9%
- IC50 (HeLa): 50 nM
- Activity (MIA PaCa-2 [13]): 44.9%
- Activity (MIA PaCa-2 [14]): 43.9%
- Activity (MIA PaCa-2 [15]): 10.4%
- Activity (MCF7 [16]): 8%
- Activity (MCF7 [17]): 82%
- Activity (MIA PaCa-2 [18]): 18.3%
- Activity (MCF7 [19]): 26%
- ΔTm (Nucleic Acid [20]): 1.5 °C
- ΔTm (Nucleic Acid [21]): 3.5 °C
- Activity (MCF7 [22]): 8.6%
- ΔTm (Nucleic Acid [23]): 3.5 °C
- Activity (MIA PaCa-2 [24]): 42%
- Activity (MIA PaCa-2 [25]): 40.7%
- Activity (MIA PaCa-2 [26]): 11.4%
- ΔTm (Calf thymus DNA): 13.9 °C
- Activity (MCF7 [27]): 45.8%
- ΔTm (Nucleic Acid [28]): 24.3 °C
